# In PMC6688507 (Journal of medicinal chemistry, 2018):
# “Also recorded” adds a separate entry of the source.
# Experiments:
# pancreatic cancer = conditions: metastatic pancreatic cancer patients; cited from earlier work
# MIA PaCa-2 xenograft [1] = conditions: 20 mg/kg, 31-day study, similar MIA PaCa-2 xenograft model; cited from earlier work
# [2] = test system: ROS accumulation in MIA PaCa-2 cells; test: ROS detection assay; type: cell-based, human; conditions: for ROS accumulation / ROS induction after NAC pretreatment: MIA PaCa-2; for ROS accumulation: compounds at 10, 3.3 or 1.1 μM; for ROS induction after NAC pretreatment: NAC 5 mM for 30 min; for ROS induction and cytotoxicity compared with QD325: triphenylphosphonium derivatives
# Method in brief: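 MIA PaCa-2 cells were trypsinised (0.05% trypsin-EDTA), loaded with 20 μM H2DCFDA for 30 min at 37 °C, washed, then seeded at 20,000 cells/well. After 30 min they were given test compound, with DMSO for basal signal and unstained cells plus 10 μM compound for autofluorescence. For NAC runs, cells were pretreated with 5 mM NAC for 30 min, with H2O2 as a control. Fluorescence was read at 493/523 nm over time, in duplicates; three independent experiments.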
# [3] = test system: nascent RNA synthesis in MIA PaCa-2 cells; test: Bru-seq analysis for nascent RNA synthesis; type: cell-based, human; conditions: for apoptosis signaling by IPA analysis: 4 h, QD232 3 times IC50, QD325 5 times IC50; for nascent mitochondrial RNA synthesis: MIA PaCa-2, 4-hour treatment, QD232 at 6.9 μM, QD325 at 5.0 μM; for synthesis of NQO1 and HMOX1 RNAs / transcription of DDIT3 and HSPA5: MIA PaCa-2, 4 h; for synthesis of NQO1 and HMOX1 RNAs: QD232 at 1, 2 or 3 times IC50, QD325 at 1, 2 or 5 times IC50; for transcription of DDIT3 and HSPA5: dose-dependent
# MIA PaCa-2 cells = test: MTT cytotoxicity assay, MIA PaCa-2; type: cell-based, human; conditions: for effect of NAC on proliferation inhibitory effect: NAC 5 mM, MTT assay, 72 h; for IC50: Homo sapiens, MIA PaCa-2, 72 h, read-out: IC50 (μM) MIA PaCa-2, MTT assay, 72 h treatment, mean ± SD from three independent experiments
# MIA PaCa-2 xenograft [4] = test: MIA PaCa-2 xenograft tumor growth in NOD/SCID mice; type: in vivo
# [5] = tolerability in MIA PaCa-2 engrafted NOD/SCID mice; type: in vivo
# BxPC-3 cells = test: MTT cytotoxicity assay, BxPC-3; type: cell-based; conditions: Homo sapiens, BXPC-3, 72 h, read-out: IC50 (μM) BxPC-3, MTT assay, 72 h treatment; mean ± SD from three independent experiments
molecule,measurement,setting,value
Nc1ccn([C@@H]2O[C@H](CO)[C@@H](O)C2(F)F)c(=O)n1 [Gemcitabine],median overall survival,pancreatic cancer,6.8 months
"CC(=O)c1cccc(NC2=CC(=O)c3ncncc3C2=O)c1 [QD232, reference compound]",suppression of tumor growth,MIA PaCa-2 xenograft [1],65%
same,ROS accumulation,[2],time-and dose-dependent accumulation of ROS
same,ROS induction after NAC pretreatment,[2],inhibited
same,apoptosis signaling by IPA analysis,[3],significant activation of apoptosis signaling
same,nascent mitochondrial RNA synthesis,[3],inhibited
same,synthesis of NQO1 and HMOX1 RNAs,[3],upregulated in a dose-dependent manner
same,transcription of DDIT3 and HSPA5,[3],significantly increased
same,effect of NAC on proliferation inhibitory effect,MIA PaCa-2 cells,attenuated
"O=C1C(Nc2ccc(-c3ccccc3)cc2)=CC(=O)c2ncncc21 [QD325, 6-([1,1’-Biphenyl]-4-ylamino)quinazoline-5,8-dione]",Ki67 staining (proliferation marker) in tumor tissues,"MIA PaCa-2 xenograft [4]; QD325 5 mg/kg five times a week until day 44, immunohistochemistry",decreased
same,"inhibition of tumor growth, experiment of Figure 6E","MIA PaCa-2 xenograft [4]; QD325 5 mg/kg five times a week, 48 days",83%
same,"inhibition of tumor growth, experiment of Figure 5A","MIA PaCa-2 xenograft [4]; QD325 5 mg/kg five times a week, day 44",76%
same,"NQO1, HO-1, CHOP and GRP78 protein levels in tumor lysates",MIA PaCa-2 xenograft [4]; QD325-treated vs vehicle-treated tumors,significantly upregulated
same,histopathology of H&E stained organ sections,[5]; 5 mg/kg five times a week until day 44,did not reveal any major histopathological changes
same,systemic toxicity at higher doses,"[5]; dose increased from 5 to 20 mg/kg, day 44 to day 67, two mice per group",without any overt systemic toxicity
same,"symptoms of gross toxicity (weakness, weight loss, lethargy)","[5]; study 1, 5 mg/kg five times a week until day 44",No symptoms of gross toxicity
same,ROS accumulation,[2],time-and dose-dependent accumulation of ROS; also recorded: stronger and more rapid ROS accumulation
same,ROS induction after NAC pretreatment,[2],inhibited
same,apoptosis signaling by IPA analysis,[3],significant activation of apoptosis signaling
same,nascent mitochondrial RNA synthesis,[3],inhibited
same,synthesis of NQO1 and HMOX1 RNAs,[3],upregulated in a dose-dependent manner
same,transcription of DDIT3 and HSPA5,[3],significantly increased
same,effect of NAC on proliferation inhibitory effect,MIA PaCa-2 cells,attenuated
"COc1cc(NC2=CC(=O)c3ncncc3C2=O)cc(OC)c1OC [QD326, 6-((3,4,5-Trimethoxyphenyl)amino)quinazoline-5,8-dione]",ROS accumulation,[2],time-and dose-dependent accumulation of ROS; also recorded: stronger and more rapid ROS accumulation
same,ROS induction after NAC pretreatment,[2],inhibited
same,effect of NAC on proliferation inhibitory effect,MIA PaCa-2 cells,attenuated
"Nc1ccc(C(=O)NCCC[P+](c2ccccc2)(c2ccccc2)c2ccccc2)cc1 [QD339, (3-(4-Aminobenzamido)propyl)triphenylphosphonium bromide]",IC50,BxPC-3 cells,> 30 µM
same,IC50,MIA PaCa-2 cells,> 30 µM
"O=C(NCCC[P+](c1ccccc1)(c1ccccc1)c1ccccc1)c1ccc(NC2=CC(=O)c3ncncc3C2=O)cc1.[Br-] [QD340, (3-(4-((5,8-Dioxo-5,8-dihydroquinazolin-6-yl)amino)benzamido)propyl) triphenylphosphonium bromide]",ROS induction and cytotoxicity compared with QD325,[2],did not show better ROS induction and cytotoxicity than QD325
"Nc1cccc(C(=O)NCCC[P+](c2ccccc2)(c2ccccc2)c2ccccc2)c1 [QD358, (3-(3-Aminobenzamido)propyl)triphenylphosphonium bromide]",IC50,BxPC-3 cells,> 30 µM
same,IC50,MIA PaCa-2 cells,> 30 µM
"O=C(NCCC[P+](c1ccccc1)(c1ccccc1)c1ccccc1)c1cccc(NC2=CC(=O)c3ncncc3C2=O)c1.[Br-] [QD359, (3-(3-((5,8-Dioxo-5,8-dihydroquinazolin-6-yl)amino)benzamido)propyl) triphenylphosphonium bromide]",ROS induction and cytotoxicity compared with QD325,[2],did not show better ROS induction and cytotoxicity than QD325
FOLFIRINOX,median overall survival,pancreatic cancer,11.1 months
